Activity calls are given as the source filed them. The rule behind the calls is not given here.
Columns and labels:
[1] = system: Trypanosoma brucei rhodesiense; assay: Antiprotozoal activity against Trypanosoma brucei rhodesiense STIB900 bloodstream form after 72 hrs by alamar blue assay; assay type: functional, organism-based
Plasmodium falciparum = assay: Antiprotozoal activity against chloroquine and pyrimethamine-resistant Plasmodium falciparum K1 after 72 hrs by [3H]hypoxanthine uptake; assay type: functional, organism-based
L6 = assay: Cytotoxicity against rat L6 cells after 72 hrs by alamar blue assay; assay type: cell-based; conditions: L6, 72 h
In short: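 Cultured L6 rat myoblasts exposed to compound; viability read by the same Alamar Blue procedure used for the STIB900 trypanosome assay; duplicate determinations.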

[2] = system: Trypanosoma brucei rhodesiense; assay: Antitrypanosomal activity against Trypanosoma brucei rhodesiense STIB900 infected in mouse assessed as parasite-free survival at 20 mg/kg, ip administered on day 3 to 6 after infection measured on day 60; assay type: functional, organism-based; parameters: dose 20 mg/kg
In short: (§1)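 STIB900 acute mouse infection model with four infected mice per group. Parent compounds were given intraperitoneally and prodrugs orally, once daily for 4 days. Read-outs were the number of mice alive and parasite-free at day 60, and average days of survival.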

[3] = system: Trypanosoma brucei rhodesiense; assay: Antitrypanosomal activity against Trypanosoma brucei rhodesiense STIB900 infected in mouse assessed as average survival days at 20 mg/kg, ip administered on day 3 to 6 after infection; assay type: functional; conditions: route intraperitoneal
[4] = Binding affinity to poly(dA-dT)2 DNA assessed as change in thermal melting temperature administered at compound to DNA ratio of 0.3 by thermistor analysis
In short: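 Thermal melting of poly(dA-dT)2 in CAC 10 buffer (cacodylic acid 10 mM, EDTA 1 mM, NaCl 100 mM, pH 7.0), 1 cm quartz cuvettes, temperature raised 0.5 C/min. DNA quantified by A260. Compound:DNA 0.3 mol/mol, compound-free DNA as control. ΔTm reproducible within 0.5 C.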

[5] = system: Trypanosoma brucei rhodesiense; assay: Antitrypanosomal activity against Trypanosoma brucei rhodesiense STIB900 infected in mouse assessed as parasite-free survival at 25 mg/kg, po administered on day 3 to 6 after infection measured on day 60; assay type: functional, organism-based; parameters: dose 25 mg/kg; in short: as §1
[6] = system: Trypanosoma brucei rhodesiense; assay: Antitrypanosomal activity against Trypanosoma brucei rhodesiense STIB900 infected in mouse assessed as average survival days at 25 mg/kg, ip administered on day 3 to 6 after infection; assay type: functional; conditions: route intraperitoneal
[7] = system: Trypanosoma brucei rhodesiense; assay: Antitrypanosomal activity against Trypanosoma brucei rhodesiense STIB900 infected in mouse assessed as parasite-free survival at 25 mg/kg, ip administered on day 3 to 6 after infection measured on day 60; assay type: functional, organism-based; parameters: dose 25 mg/kg
[8] = system: Trypanosoma brucei rhodesiense; assay: Antitrypanosomal activity against Trypanosoma brucei rhodesiense STIB900 infected in mouse assessed as average survival days at 25 mg/kg, po administered on day 3 to 6 after infection; assay type: functional

| Structure (SMILES) | IC50 [1] | IC50 (Plasmodium falciparum) | IC50 (L6) | Activity [2] | Activity [3] | ΔTm [4] | Activity [5] | Activity [6] | Activity [7] | Activity [8] |
| --- | --- | --- | --- | --- | --- | --- | --- | --- | --- | --- |
| N=C(N)Nc1ccc(-c2ccc(-c3ccc(NC(=N)N)cc3)cc2)cc1 | 0.018 µM | 27 nM | 25.4 µM | inactive | >54.5 days | 14.2 °C | – | – | – | – |
| N=C(N)Nc1ccc(-c2ccc(-c3ccc(NC(=N)N)cn3)cc2)nc1 | 0.169 µM | 151 nM | 152 µM | inactive | 8.5 days | 9.2 °C | – | – | – | – |
| CNC(=N)Nc1ccc(-c2ccc(-c3ccc(NC(=N)NC)cc3)cc2)cc1 | 0.018 µM | 7 nM | 65.1 µM | inactive | >56 days | 13 °C | – | – | – | – |
| CCOC(=O)/N=C(/Nc1ccc(-c2ccc(-c3ccc(N/C(=N/C(=O)OCC)NC(C)C)cn3)cc2)nc1)NC(C)C | 8.2 µM | 2.9 nM | > 135 µM | – | – | – | – | – | – | – |
| CCOC(=O)/N=C(\N)Nc1ccc(-c2ccc(-c3ccc(N/C(N)=N/C(=O)OCC)cn3)cc2)nc1 | 61 µM | 1.9 nM | > 181 µM | – | – | – | inactive | – | – | – |
| CC(C)NC(=N)Nc1ccc(-c2ccc(-c3ccc(NC(=N)NC(C)C)cn3)cc2)nc1 | 11.9 µM | 393 nM | 89.7 µM | – | – | 8.1 °C | – | – | – | – |
| CCOC(=O)/N=C(/Nc1ccc(-c2ccc(-c3ccc(N/C(=N/C(=O)OCC)NC(C)C)cc3)cc2)cc1)NC(C)C | 14.2 µM | 4.5 nM | 5.3 µM | – | – | – | – | – | – | – |
| CC(C)NC(=N)Nc1ccc(-c2ccc(-c3ccc(NC(=N)NC(C)C)cc3)cc2)cc1 | 0.53 µM | 14 nM | 21.9 µM | – | – | 9.3 °C | – | – | – | – |
| CCOC(=O)/N=C(\NC)Nc1ccc(-c2ccc(-c3ccc(N/C(=N/C(=O)OCC)NC)cn3)cc2)nc1 | 17.8 µM | 2.6 nM | > 169 µM | – | – | – | – | 7.75 days | inactive | – |
| CNC(=N)Nc1ccc(-c2ccc(-c3ccc(NC(=N)NC)cn3)cc2)nc1 | 0.134 µM | 54 nM | > 161 µM | inactive | >47 days | 10.2 °C | – | – | – | – |
| CCOC(=O)/N=C(\NC)Nc1ccc(-c2ccc(-c3ccc(N/C(=N/C(=O)OCC)NC)cc3)cc2)cc1 | 7.5 µM | 8.9 nM | 5.7 µM | – | – | – | inactive | – | – | 20.25 days |
| N=C(N)c1ccc(-c2ccc(-c3ccc(C(=N)N)cc3)cc2)cc1 | – | 1 nM | – | inactive | 29 days | 18.2 °C | – | – | – | – |
| CCOC(=O)/N=C(\N)Nc1ccc(-c2ccc(-c3ccc(N/C(N)=N/C(=O)OCC)cc3)cc2)cc1 | 142 µM | 1.7 nM | > 181 µM | – | – | – | inactive | – | – | 20.25 days |
